Data from PMC3947091 (Molecular imaging and biology : MIB : the official …, 2014).
* marks the point of attachment. DOTA = O=C(O)CN1CCN(CC(=O)O)CCN(CC(=O)*)CCN(CC(=O)O)CC1; Cy5.5 = Cy5.5 near-infrared fluorescence dye

Assays:
U87-Luc tumors [1] = assay: μPET/CT imaging, orthotopic U87-Luc tumors; type: in vivo, nude mice; conditions: 1 and 24 h after tail vein injection, 7.4 MBq
Outline: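 Orthotopic U87-Luc nude mice (n=4; 1×10⁶ cells implanted stereotaxically) received ⁶⁴Cu-labeled probe, 7.4 MBq (200 μCi, 0.5–1.0 μg), by tail vein. μPET/CT imaging at 1 and 24 h. Mean activities computed within ROIs drawn on tumor and normal brain, with a 1%-injected-dose standard placed beside the animal.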

[2] = tested on: U87-Luc tumors (EphB4, CD31 staining); assay: Fluorescence microscopy of excised brain sections, U87-Luc tumors; type: in vivo, nude mice; conditions: EphB4 expression only in tumor microvessels
Outline: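 Brains with implanted tumor excised from probe-injected nude mice after μPET/CT, snap-frozen, cut at 4 μm. Sections fixed in 4% paraformaldehyde 20 min RT, blocked in 10% goat serum 30 min, and incubated overnight at 4 °C with rabbit anti-human EphB4 (1:100) and rat anti-mouse CD31 (1:50). Alexa 488/594 secondaries (1:500), DAPI counterstain, fluorescence microscopy.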

U251-Luc tumors [3] = assay: μPET/CT imaging with blocking experiment, orthotopic U251-Luc tumors; type: in vivo, nude mice
Outline: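 In orthotopic U251-Luc nude mice (n=3), ⁶⁴Cu-labeled probe (7.4 MBq, 0.5–1.0 μg) was given by tail vein, alone or with 50 μg/mouse of unlabeled probe for blocking. μPET/CT at 1 and 24 h. ROIs drawn on tumor, normal brain and a standard holding 1% of the injected dose. Tumor/normal-brain voxel intensity ratio taken from 3D ROIs, reported with SD; Student t test.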

glioblastomas = conditions: 90 of 139 patients; white light comparison 47 (36 %) of 131 patients; cited from earlier work
U251-Luc tumors [4] = assay: NIR optical imaging, orthotopic U251-Luc tumors; type: in vivo, nude mice; conditions: 24 h after tail vein injection, 10 μg
Outline: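 Orthotopic xenograft made with 3×10⁶ U251-Luc cells stereotaxically implanted in male nude mice (8–10 weeks; 3 mm deep, 1 mm right, 2.5 mm behind bregma). Bioluminescence check on day 10. Tail-vein injection of 10 μg Cy5.5-labeled probe (n=12). NIR imaging at 1, 4 and 24 h (ex 675 nm/30 nm bandwidth, em 695–770 nm); tissues analyzed ex vivo at 24 h. Manual ROI, photons/s/cm².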

U87-Luc tumors [5] = type: in vivo, nude mice; conditions: 10 μg
Outline: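 Male nude mice (8–10 weeks) had 1×10⁶ U87-Luc cells implanted stereotaxically (3 mm deep, 1 mm right, 2.5 mm behind bregma). Tumor take was checked by bioluminescence on day 10 (iv d-luciferin 4 mg/kg). Cy5.5-labeled test probe or scrambled control, 10 μg, given by tail vein. NIR imaging at 1, 4 and 24 h (ex 675 nm, em 695–770 nm). Mice killed at each time point (n=4); organs weighed and imaged ex vivo. Manual ROI, photons/s/cm².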

In the case of “Cy5.5-TNYL-RAWK-^64Cu-DOTA: ^64Cu-labeled Cy5.5-TNYL-RAWK-DOTA, dual-labeled PET/optical probe ({Cy5.5}-TNYLFSPNGPIARAWK(DOTA)-NH2; also: DOTA holds 64Cu)”, the “μPET/CT visualization of tumors” value (U87-Luc tumors [1]) was “clearly visualized”, the “Binding site in tumor sections (Cy5.5 signal colocalization)” value [2] was “bound only to the tumor microvessels” and the “μPET/CT visualization of tumors, with cold peptide” value (U251-Luc tumors [3]; 1 and 24 h, coinjected cold Cy5.5-TNYL-RAWK-DOTA 50 μg/mouse) was “barely discernible”. For the same compound, the “μPET/CT visualization of tumors, absence of cold peptide” value (U251-Luc tumors [3]; 1 and 24 h after radiotracer injection, 7.4 MBq) was “clearly visualized”.
In the case of `NCC(=O)CCC(=O)O` [5-aminolevulinic acid], the “Patients with completely resected glioblastoma” value (glioblastomas) is given as 65%.
In the case of “Cy5.5-TNYL-RAWK-DOTA: TNYL-RAW with Cy5.5 at the N-terminus and DOTA at the C-terminus ({Cy5.5}-TNYLFSPNGPIARAWK(DOTA)-NH2)”, the “Cy5.5 NIR fluorescence visualization of tumor in mouse brain” value (U251-Luc tumors [4]) was “clearly visualized”, the “Brain tumor uptake clearly shown in NIR fluorescence imaging” value (U87-Luc tumors [5]; U87-Luc tumors, 1, 4 and 24 h after intravenous injection) was “clearly shown” and the “Cy5.5 NIR fluorescence visualization of tumor in mouse brain” value (U87-Luc tumors [5]; U87-Luc, 24 h after tail vein injection) was “clearly visualized”.
